According to ChEMBL document CHEMBL4265978, “In search of constrained FTY720 and phytosphingosine analogs as dual acting anticancer agents targeting metabolic and epigenetic pathways” (Eur J Med Chem, 2018):
Calls of active or inactive are those of the source. The calls are words filed in the database; no cut-off is given here.

Columns and labels:
FL5.12 [1] = assay: Cytotoxicity against mouse FL5.12 cells assessed as vacuole formation at 10 uM after 3 hrs by […]; assay type: functional, cell-based
Summary of the method: (§1)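 FL5.12 cells treated at 200,000/mL for 3 h, then imaged at 100× by brightfield/DIC. At least 5 images per condition, at least 2 biological replicates. Two researchers scored each replicate independently: 0 no vacuoles, + some cells, ++ most cells with at least 1 vacuole, +++ all cells heavily vacuolated.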

FL5.12 [2] = assay: Cytotoxicity against mouse FL5.12 cells after 48 hrs by DAPI or propidium iodide staining-based flow cytometric analysis; assay type: functional, cell-based; settings: FL5.12, 48 h
Summary of the method: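 FL5.12 (murine hematopoietic, IL-3-dependent) cells treated at 25,000/mL; viability read at 48 h by DAPI or propidium iodide dye exclusion on flow cytometry. IC50 fitted, reported with 95% confidence interval.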

FL5.12 [3] = assay: Downregulation of CD98 expression in mouse FL5.12 cells at 2.5 uM after 3 hrs by DAPI staining-based FACS analysis relative to control; assay type: functional
Summary of the method: (§2)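 FL5.12 cells plated at 225-250,000/mL and treated 3 h. 150-200,000 cells stained in triplicate on ice for 30 min with PE-anti-mouse CD98, with PE rat IgG2a κ as isotype control. Read by flow cytometry, gated on viable cells (DAPI exclusion or scatter). Loss given as mean of at least 2 biological replicates.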

FL5.12 [4] = assay: Downregulation of CD98 expression in mouse FL5.12 cells at 10 uM after 3 hrs by DAPI staining-based FACS analysis relative to control; assay type: functional; summary of the method: as §2
FL5.12 [5] = assay: Cytotoxicity against mouse FL5.12 cells assessed as vacuole formation at 2.5 uM after 3 hrs by […]; assay type: functional, cell-based; summary of the method: as §1
FL5.12 [6] = assay: Downregulation of CD98 expression in mouse FL5.12 cells at 40 uM after 3 hrs by DAPI staining-based FACS analysis relative to control; assay type: functional; summary of the method: as §2
FL5.12 [7] = assay: Cytotoxicity against mouse FL5.12 cells assessed as vacuole formation at 40 uM after 3 hrs by […]; assay type: functional, cell-based; summary of the method: as §1
[8] = target: Histone deacetylase (Homo sapiens) (UniProt Q13547+O15379+Q9UBN7+Q92769+Q9UQL6+Q8WUI4+Q9BY41+Q96DB2+P56524+Q9UKV0+Q969S8); assay: Inhibition of HDAC in human HeLa cell extract at 10 to 20 uM after 15 to 30 mins by COLOR DE LYS-based colorimetric method; assay type: protein assay
Summary of the method: (§3)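 Recombinant HDAC1 or HeLa extract incubated with acetylated lysine substrate at 37°C for 15-30 min. Developer then added: 10-15 min at 37°C with absorbance at 405 nm (colorimetric kit), or 15 min at RT with fluorescence at ex 355/em 460 nm, corrected using ± trichostatin A.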

[9] = target: Histone deacetylase 1 (Homo sapiens) (UniProt Q13547); assay: Inhibition of human recombinant HDAC1 at 20 uM after 15 to 30 mins by COLOR DE LYS-based colorimetric method; summary of the method: as §3
Chain of Histone deacetylase 1 (Homo sapiens) (Q13547 whole entry): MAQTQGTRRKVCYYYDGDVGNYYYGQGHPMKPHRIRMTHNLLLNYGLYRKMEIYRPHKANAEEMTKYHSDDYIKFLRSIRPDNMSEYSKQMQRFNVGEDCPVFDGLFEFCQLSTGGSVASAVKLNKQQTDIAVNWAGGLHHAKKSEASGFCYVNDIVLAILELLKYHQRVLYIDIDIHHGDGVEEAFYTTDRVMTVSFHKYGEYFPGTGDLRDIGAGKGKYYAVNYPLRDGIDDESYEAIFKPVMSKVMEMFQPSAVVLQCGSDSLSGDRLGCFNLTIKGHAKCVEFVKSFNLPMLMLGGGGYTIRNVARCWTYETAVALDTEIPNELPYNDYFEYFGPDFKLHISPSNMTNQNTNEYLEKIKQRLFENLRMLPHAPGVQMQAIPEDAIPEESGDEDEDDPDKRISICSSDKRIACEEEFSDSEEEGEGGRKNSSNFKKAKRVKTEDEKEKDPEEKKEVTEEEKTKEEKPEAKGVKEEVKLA

| SMILES | Activity (FL5.12 [1]) | IC50 (FL5.12 [2]) [µM] | Activity (FL5.12 [3]) [%] | Activity (FL5.12 [4]) [%] | Activity (FL5.12 [5]) | Activity (FL5.12 [6]) [%] | Activity (FL5.12 [7]) | inhibition [8] | inhibition [9] |
| --- | --- | --- | --- | --- | --- | --- | --- | --- | --- |
| O=C(CCCCCCC(=O)Nc1ccccc1)NO | Active |  |  |  |  |  |  |  |  |
| CCCCCCCCc1ccc(C(=O)C[C@@H]2C[C@@H](O)CN2)cc1.Cl | Active | 2.1 | 22 | 46 | Active |  |  |  |  |
| CCCCCCCCc1ccc(C(=O)[C@@H]2CCCN2)cc1.Cl | inactive | > 40 | -21 | -4 | inactive | 33 | Active |  |  |
| CCCCCCCCc1ccc([C@H]2CCN[C@@H]2CO)cc1 | Active | 2.1 | 41 | 66 | Active |  |  |  |  |
| CC(=O)CCCCCCc1ccc([C@H]2CCN[C@@H]2CO)cc1.Cl | inactive | 15.1 | -15 | -8 |  | 23 | inactive |  |  |
| Cc1nc(/C=C/CCCCCc2ccc([C@H]3CCN[C@@H]3CO)cc2)co1.Cl | inactive | 10.2 | 5 | 18 |  | 61 | inactive |  |  |
| CCCCCCCCc1ccc(C(=O)[C@@H]2C[C@@H](O)CN2)cc1.Cl |  | 28.1 | 2 | 9 | inactive | 48 | Active |  |  |
| Cl.OC[C@H]1NCC[C@@H]1c1ccc(CCCOCc2ccccc2)cc1 | inactive | 10.9 | 11 | 14 |  | 51 | inactive |  |  |
| CCCCCCCCc1ccc(CC(O)[C@@H]2C[C@@H](O)CN2)cc1.Cl (stereo not given in full) | Active | 3 | 19 | 62 | Active |  |  | inactive |  |
| CCCCCCCCc1ccc(C(=O)[C@H]2C[C@H](CO)CN2)cc1.Cl | inactive | 19.6 | 0 | 19 | inactive | 61 | Active |  |  |
| CCCCCCCCc1ccc(C(=O)C[C@@H]2CCCN2)cc1.Cl | Active | 2.5 | 28 | 57 | Active |  |  |  |  |
| CCCCCCCCc1ccc(C[C@@H]2C[C@@H](O)CN2)cc1 | Active | 2.2 | 40 | 63 | Active |  |  |  |  |
| CCCCCCCCc1ccc(CC(=O)[C@H]2C[C@H](OP(=O)(O)O)CN2)cc1.Cl | inactive | 25.3 |  | 5 |  | 8 | inactive | inactive |  |
| CCCCCCCCc1ccc(CCC(N)(CO)CO)cc1 [FINGOLIMOD] | Active | 2.1 | 30 | 63 | Active |  |  |  |  |
| CCCCCCCCc1ccc(C(=O)[C@@H]2C[C@@H](OP(=O)(O)O)CN2)cc1.Cl | inactive | 12.9 |  | 3 | inactive | -8 | inactive |  |  |
| CCCCCCCCc1ccc(CC(=O)[C@@H]2C[C@@H](O)CN2)cc1.Cl | inactive | 18.6 | 13 | 23 | inactive | 59 | Active |  |  |
| CCCCCCCCc1ccc(CC[C@@H]2CCCN2)cc1.Cl | Active | 2.8 | 41 | 63 | Active |  |  |  |  |
| CCCCCCCCc1ccc(CC(O)[C@H]2C[C@H](O)CN2)cc1.Cl (stereo not given in full) | Active | 1.8 | 9 | 62 | inactive |  |  | inactive |  |
| CCCCCCCCc1ccc(CC(=O)[C@H]2C[C@H](O)CN2)cc1.Cl | inactive | 17.1 | 11 | 16 | inactive | 54 | Active |  |  |
| CCCCCCCCc1ccc([C@@H]2CC[C@H]3C[C@H](CO)CN32)cc1.Cl | inactive | 12.2 | 0 | 32 | inactive | 68 | Active |  |  |
| CCCCCCCCc1ccc(C(=O)CC[C@@H]2C[C@@H](O)CN2)cc1.Cl | Active | 2.1 | 15 | 52 | Active |  |  |  |  |
| CCCCCCCCc1ccc(C(=O)C[C@H]2C[C@H](CO)CN2)cc1.Cl | Active | 2 | 44 | 60 | Active |  |  |  | inactive |
| CCCCCCCCc1ccc(C(C[C@@H]2CCCN2)OC)cc1.Cl (stereo not given in full) | Active | 3 | 16 | 58 | inactive |  |  |  |  |
| CCCCCCCCc1ccc(CC(=O)[C@@H]2C[C@@H](OP(=O)(O)O)CN2)cc1.Cl | inactive | 25 |  | 3 |  | 0 | inactive | inactive |  |
| CCCCCCCCc1ccc(C(=O)CC[C@H]2C[C@H](CO)CN2)cc1.Cl | Active | 4 | 8 | 46 | inactive |  |  |  |  |
| CCCCCCCCc1ccc(C(=O)[C@H]2C[C@H](O)CN2)cc1.Cl | Active | 15.3 | 12 | 51 | inactive | 41 | Active |  |  |
| CCCCCCCCc1ccc(C(=O)[C@H]2C[C@H](OP(=O)(O)O)CN2)cc1.Cl | inactive | 12.8 |  | -9 | inactive | 0 | inactive |  |  |
| Cc1nc(CCCCCCCc2ccc([C@H]3CCN[C@@H]3CO)cc2)co1.Cl | inactive | 8.4 | 5 | 33 |  | 61 | inactive |  |  |
